Calls of active or inactive are those of the source. No cut-off for these calls is given here.
Tests used:
Huh-7 = assay: Cytotoxicity against human HuH7 cells after 24 hrs by resazurin reduction assay; assay type: cell-based; details: huh-7, 24 h
Outline: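 Same multiplexed wells as the luciferase readout: cells with the Neo/EMCV-IRES-Fluc construct under Geneticin, exposed to compound for 24 h, then viability is read by non-invasive resazurin reduction before lysis. Eight concentrations from 0 to 10 μM, in quadruplicate. Activity is normalized to DMSO (0%) and 500 μM benzalkonium chloride (−100%).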

Nucleic Acid [1] = assay: Agonist activity at ECMV genomic RNA internal ribosomal entry site in human HuH7 cells after 24 hrs by firefly luciferase reporter gene assay; assay type: functional, cell-based; details: Encephalomyocarditis virus; Huh-7
Outline: (§1)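 Cells carry a bicistronic construct (Neo translated cap-dependently, firefly luciferase under EMCV IRES) and are grown with Geneticin. After 24 h with or without compound, resazurin viability is read first, then cells are lysed and luciferase is quantified (Steady-Glo). Dose response uses eight concentrations from 0 to 10 μM in quadruplicate. Normalization: DMSO 0%, 500 μM benzalkonium chloride −100%. Values reported are AC50, absolute AC50 (activity at −50% for antagonists, 50% for agonists) and Amax (activity at highest concentration).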

Nucleic Acid [2] = assay: Agonist activity at ECMV genomic RNA internal ribosomal entry site in human HuH7 cells assessed as activity measured at the highest concentration after 24 hrs by firefly luciferase reporter gene assay relative to control; assay type: functional, cell-based; details: Encephalomyocarditis virus; Huh-7; outline: as §1
Nucleic Acid [3] = assay: Antagonist activity at ECMV genomic RNA internal ribosomal entry site in human HuH7 cells after 24 hrs by firefly luciferase reporter gene assay relative to control; assay type: functional, cell-based; details: Encephalomyocarditis virus; Huh-7; outline: as §1
Nucleic Acid [4] = assay: Antagonist activity at ECMV genomic RNA internal ribosomal entry site in human HuH7 cells after 24 hrs by firefly luciferase reporter gene assay; assay type: functional, cell-based; details: Encephalomyocarditis virus; Huh-7; outline: as §1

O=c1c2ccccc2nc2n1CCc1c-2[nH]c2ccccc12 [RUTAECARPINE] was tested, and the Activity (Huh-7) was “Non-toxic”, the Activity (Nucleic Acid [1]) was 27.6 µM and the Activity (Nucleic Acid [2]) was 1030.
For COc1ccc(OCC(O)CN2CCN(c3ccccc3OC)CC2)c(C(C)(C)C)c1 (configuration not stated), the Activity (Huh-7) was “Non-toxic”, the Activity (Nucleic Acid [3]) was -42 and the Activity (Nucleic Acid [4]) was 3.08 µM.
For CCc1cc2cc3c(=O)n4c(nc3cc2s1)-c1[nH]c2ccc(OC)cc2c1CC4, the Activity (Huh-7) was “Non-toxic”, the Activity (Nucleic Acid [1]) was 0.35 µM and the Activity (Nucleic Acid [2]) was 33.5.
With COCCn1c(NC(CO)c2ccc(OC)c(OC)c2)nc2c1c(=O)n(C)c(=O)n2C (configuration not stated) the Activity (Huh-7) was “Non-toxic”, the Activity (Nucleic Acid [1]) was 42.8 µM and the Activity (Nucleic Acid [2]) was 346.
With COc1ccccc1N1CCN(CC(O)COc2cccc3ccccc23)CC1 (configuration not stated) [NAFTOPIDIL] the Activity (Huh-7) was “Non-toxic”, the Activity (Nucleic Acid [3]) was -34 and the Activity (Nucleic Acid [4]) was 1.48 µM.
COCCn1c(NC(COC)c2ccc(OC)c(OC)c2)nc2c1c(=O)n(C)c(=O)n2C (configuration not stated) was tested, and the Activity (Huh-7) was “Non-toxic”, the Activity (Nucleic Acid [1]) was “inactive” and the Activity (Nucleic Acid [2]) was 0.53.
In the case of COc1ccc2[nH]c3c(c2c1)CCn1c-3nc2cc3sc4c(c3cc2c1=O)CCCC4, the Activity (Huh-7) was “Non-toxic”, the Activity (Nucleic Acid [1]) was “inactive” and the Activity (Nucleic Acid [2]) was -7.44.
With COc1ccccc1N1CCN(CC(O)COc2ccc(-c3cc(C#N)c(=O)[nH]c3C)cc2)CC1 (configuration not stated) [SATERINONE] the Activity (Huh-7) was “Non-toxic”, the Activity (Nucleic Acid [3]) was 172 and the Activity (Nucleic Acid [4]) was 5.46 µM.
In the case of COc1ccc2[nH]c3c(c2c1)CCn1c-3nc2cc3sc4c(c3cc2c1=O)CCCCCC4, the Activity (Huh-7) was “Non-toxic”, the Activity (Nucleic Acid [1]) was 2.16 µM and the Activity (Nucleic Acid [2]) was 26.2.
